Consider eleven molecules from ChEMBL document CHEMBL1135500, “Highly antibacterial active aminoacyl penicillin conjugates with acylated bis-catecholate siderophores based on secondary diamino acids and related compounds” (2002).

≈ marks a conversion by molar mass, not a printed value. A value given as a limit tells only on which side of the number the result lay.

Assay type in all cases: functional
The test system of assay [1] is Stenotrophomonas maltophilia. The assay is described as follows: In vitro antibacterial activity against GN 12873 strain of Stenotrophomonas maltophilia. Summed up:
(§1)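 MIC by microbroth dilution in Mueller-Hinton broth following NCCLS guidelines.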

In the next assay the test system is Serratia marcescens. In words: In vitro antibacterial activity against SG 621 strain of Serratia marcescens. In outline: as §1
The next assay deals with Escherichia coli. In words: In vitro antibacterial activity against ATCC 25922 strain of Escherichia coli. Summed up:
as §1

In assay [2] the test system is Pseudomonas aeruginosa. The assay is described as follows: In vitro antibacterial activity against ATCC 27853 strain of Pseudomonas aeruginosa. In outline:
as §1

The test system of assay [3] is Pseudomonas aeruginosa. In words: In vitro antibacterial activity against SG 137 strain of Pseudomonas aeruginosa. Summed up: as §1
The test system of a further assay is Staphylococcus aureus. In words: In vitro antibacterial activity against SG 511 strain of Staphylococcus aureus. In outline:
as §1

The test system of a further assay is Klebsiella pneumoniae. In words: In vitro antibacterial activity against ATCC 100331 strain of Klebsiella pneumoniae. Summed up: as §1

Usually MIC stands for the least concentration at which growth counts as inhibited.

Turning to `COC(=O)Oc1cccc(C(=O)N(C)CCCN(CC(=O)NC(C(=O)NC2C(=O)N3C2SC(C)(C)C3C(=O)O)c2ccccc2)C(=O)c2cccc(OC(=O)OC)c2OC(=O)OC)c1OC(=O)OC` (configuration not stated), the minimal inhibitory concentration (MIC) in assay [1] worked out at 0.08 µg/mL (≈ 0.0815 µM); in the assay on Serratia marcescens it was 0.02 µg/mL (≈ 0.0204 µM); in the assay with Escherichia coli, 0.02 µg/mL (≈ 0.0204 µM); in the assay with Pseudomonas aeruginosa [2] it was 0.31 µg/mL (≈ 0.316 µM); in the assay on Pseudomonas aeruginosa [3], 0.04 µg/mL (≈ 0.0407 µM); in the assay on Staphylococcus aureus it was 5 µg/mL (≈ 5.09 µM). Moreover, the MIC against Klebsiella pneumoniae amounted to 0.005 µg/mL (≈ 0.00509 µM).
In the case of `CC(=O)Oc1cccc(C(=O)NCCCCN(Cc2ccc(OCC(=O)NC(C(=O)NC3C(=O)N4C3SC(C)(C)C4C(=O)O)c3ccccc3)cc2)C(=O)c2cccc(OC(C)=O)c2OC(C)=O)c1OC(C)=O` (configuration not stated), the MIC was 0.2 µg/mL (≈ 0.195 µM) in assay [1]; 6.25 µg/mL (≈ 6.1 µM) against Serratia marcescens; 0.78 µg/mL (≈ 0.762 µM) in the assay with Escherichia coli; 6.25 µg/mL (≈ 6.1 µM) in the assay with Pseudomonas aeruginosa [2]; 0.2 µg/mL (≈ 0.195 µM) against Pseudomonas aeruginosa [3]; 1.56 µg/mL (≈ 1.52 µM) against Staphylococcus aureus. Also, the minimum inhibitory concentration (MIC) against Klebsiella pneumoniae was under 0.05 µg/mL.
Turning to `CC1(C)S[C@@H]2[C@H](NC(=O)[C@H](N)c3ccccc3)C(=O)N2[C@H]1C(=O)O` [AMPICILLIN], the MIC in assay [1] is over 100 µg/mL; in the assay with Serratia marcescens, 25 µg/mL (≈ 71.5 µM); with Escherichia coli it was 6.25 µg/mL (≈ 17.9 µM); with Pseudomonas aeruginosa [2], over 100 µg/mL; with Pseudomonas aeruginosa [3] it was over 100 µg/mL; against Staphylococcus aureus, 0.4 µg/mL (≈ 1.14 µM). Besides, in the assay with Klebsiella pneumoniae, inhibition of growth (MIC) required 6.25 µg/mL (≈ 17.9 µM).
Consider `COC(=O)Oc1cccc2c(=O)n(CC(=O)Nc3cc(NC(=O)Cn4c(=O)oc5c(OC(=O)OC)cccc5c4=O)cc(C(=O)NC(C(=O)NC4C(=O)N5C4SC(C)(C)C5C(=O)O)c4ccccc4)c3)c(=O)oc12` (configuration not stated), for which the MIC in assay [1] was 3.12 µg/mL (≈ 3.01 µM); in the assay on Serratia marcescens, 12.5 µg/mL (≈ 12 µM); with Escherichia coli, 25 µg/mL (≈ 24.1 µM); in the assay on Pseudomonas aeruginosa [2], 1.56 µg/mL (≈ 1.5 µM); with Pseudomonas aeruginosa [3], 0.05 µg/mL (≈ 0.0482 µM); against Staphylococcus aureus it was 25 µg/mL (≈ 24.1 µM). Also, the MIC with Klebsiella pneumoniae was 1.56 µg/mL (≈ 1.5 µM).
On to `COC(=O)Oc1cccc2c(=O)n(CCC(=O)Nc3cc(NC(=O)CCn4c(=O)oc5c(OC(=O)OC)cccc5c4=O)cc(C(=O)NC(C(=O)NC4C(=O)N5C4SC(C)(C)C5C(=O)O)c4ccccc4)c3)c(=O)oc12` (configuration not stated), for which the MIC in assay [1] turned out to be 1.56 µg/mL (≈ 1.46 µM); in the assay on Serratia marcescens, 3.12 µg/mL (≈ 2.93 µM); with Escherichia coli it was 6.25 µg/mL (≈ 5.86 µM); against Pseudomonas aeruginosa [2] it was 0.2 µg/mL (≈ 0.188 µM); in the assay on Pseudomonas aeruginosa [3], 0.05 µg/mL (≈ 0.0469 µM); in the assay on Staphylococcus aureus it was 6.25 µg/mL (≈ 5.86 µM). This molecule came in with an MIC with Klebsiella pneumoniae of 0.2 µg/mL (≈ 0.188 µM).
As for `C[C@@H](O)[C@H]1C(=O)N2C(C(=O)O)=C(S[C@@H]3CN[C@H](C(=O)N(C)C)C3)[C@H](C)[C@H]12` [MEROPENEM], the MIC in assay [1] is over 100 µg/mL; in the assay on Serratia marcescens, 0.06 µg/mL (≈ 0.156 µM); with Escherichia coli, 0.04 µg/mL (≈ 0.104 µM); with Pseudomonas aeruginosa [2], 0.4 µg/mL (≈ 1.04 µM); in the assay with Pseudomonas aeruginosa [3], 0.2 µg/mL (≈ 0.522 µM); against Staphylococcus aureus, 0.1 µg/mL (≈ 0.261 µM). Moreover, in the assay with Klebsiella pneumoniae, the minimal inhibitory concentration (MIC) was determined as 0.04 µg/mL (≈ 0.104 µM).
`CC(=O)Oc1cccc(C(=O)NCCN(CC(=O)NC(C(=O)NC2C(=O)N3C2SC(C)(C)C3C(=O)O)c2ccccc2)C(=O)c2cccc(OC(C)=O)c2OC(C)=O)c1OC(C)=O` (configuration not stated): the MIC in assay [1] was found to be 0.78 µg/mL (≈ 0.877 µM); in the assay on Serratia marcescens it was 0.78 µg/mL (≈ 0.877 µM); in the assay with Escherichia coli, 0.78 µg/mL (≈ 0.877 µM); against Pseudomonas aeruginosa [2], 0.78 µg/mL (≈ 0.877 µM); in the assay with Pseudomonas aeruginosa [3], 0.4 µg/mL (≈ 0.449 µM); in the assay on Staphylococcus aureus, 3.12 µg/mL (≈ 3.51 µM). This molecule also gave a minimum inhibitory concentration (MIC) against Klebsiella pneumoniae of 0.1 µg/mL (≈ 0.112 µM).
As to `CC1(C)S[C@@H]2[C@H](NC(=O)[C@H](NC(=O)N3CCNC3=O)c3ccccc3)C(=O)N2[C@H]1C(=O)O` [AZLOCILLIN], the MIC in assay [1] stood at 25 µg/mL (≈ 54.2 µM); against Serratia marcescens it was 50 µg/mL (≈ 108 µM); against Escherichia coli it was 6.25 µg/mL (≈ 13.5 µM); in the assay with Pseudomonas aeruginosa [2] it was 6.25 µg/mL (≈ 13.5 µM); in the assay with Pseudomonas aeruginosa [3] it was 6.25 µg/mL (≈ 13.5 µM); in the assay on Staphylococcus aureus, 0.4 µg/mL (≈ 0.867 µM). For the same molecule, in the assay on Klebsiella pneumoniae, inhibition of growth (MIC) required 6.25 µg/mL (≈ 13.5 µM).
For the molecule `CC(=O)Oc1cccc(C(=O)NCCCCN(CC(=O)NC(C(=O)NC2C(=O)N3C2SC(C)(C)C3C(=O)O)c2ccccc2)C(=O)c2cccc(OC(C)=O)c2OC(C)=O)c1OC(C)=O` (configuration not stated), the MIC in assay [1] is 0.005 µg/mL (≈ 0.00545 µM); in the assay on Serratia marcescens, under 0.005 µg/mL; in the assay on Escherichia coli it was under 0.005 µg/mL; in the assay with Pseudomonas aeruginosa [2] it was 0.05 µg/mL (≈ 0.0545 µM); in the assay on Pseudomonas aeruginosa [3], under 0.005 µg/mL; with Staphylococcus aureus, 5 µg/mL (≈ 5.45 µM). Moreover, the MIC in the assay on Klebsiella pneumoniae was under 0.005 µg/mL.
Regarding `CC(=O)Oc1cccc(C(=O)NCCCCN(Cc2ccccc2C(=O)NC(C(=O)NC2C(=O)N3C2SC(C)(C)C3C(=O)O)c2ccccc2)C(=O)c2cccc(OC(C)=O)c2OC(C)=O)c1OC(C)=O` (configuration not stated), the MIC in assay [1] is under 0.05 µg/mL; in the assay with Serratia marcescens it was 0.4 µg/mL (≈ 0.402 µM); in the assay on Escherichia coli, 0.4 µg/mL (≈ 0.402 µM); with Pseudomonas aeruginosa [2], 0.2 µg/mL (≈ 0.201 µM); in the assay on Pseudomonas aeruginosa [3], 0.1 µg/mL (≈ 0.101 µM); with Staphylococcus aureus it was 0.78 µg/mL (≈ 0.785 µM). In the assay with Klebsiella pneumoniae, this molecule came in with an MIC of under 0.05 µg/mL.
In the case of `COC(=O)Oc1cc(Cl)cc(C(=O)N(C)CCCN(CC(=O)NC(C(=O)NC2C(=O)N3C2SC(C)(C)C3C(=O)O)c2ccccc2)C(=O)c2cc(Cl)cc(OC(=O)OC)c2OC(=O)OC)c1OC(=O)OC` (configuration not stated), the MIC in assay [1] is 0.02 µg/mL (≈ 0.019 µM); in the assay with Serratia marcescens it was 0.02 µg/mL (≈ 0.019 µM); in the assay on Escherichia coli, 0.05 µg/mL (≈ 0.0476 µM); against Pseudomonas aeruginosa [2], 0.1 µg/mL (≈ 0.0952 µM); against Pseudomonas aeruginosa [3], under 0.005 µg/mL; against Staphylococcus aureus it was 12.5 µg/mL (≈ 11.9 µM). The same molecule came in with an MIC with Klebsiella pneumoniae of under 0.005 µg/mL.
